{"source": "ChEMBL document CHEMBL1132556", "about": "“Combined effect of platination and intercalation upon DNA binding of novel cytotoxic Pt-bis(naphthalimide) complexes” (J Med Chem, 1999)", "key": {"[1]": {"test": "Compound was tested for inhibitory activity against normal Pam 212 murine keratinocytes; activity expressed in Mean IC50 values", "format": "functional, Mus musculus", "in_short": "(§1)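 Cell survival in drug-treated cultures read by MTT assay. Compound stock solutions (0.5–1.2 mg/mL) were freshly prepared before use. Cells: ovarian carcinoma lines A2780, A2780cisR, CH1 and CH1cisR; normal murine keratinocytes Pam 212; Pam 212-ras, which are murine keratinocytes transformed with the v-H-ras oncogene and resistant to cis-DDP.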"}, "[2]": {"test_system": "CH1", "test": "Compound was tested for inhibitory activity against CH1cisR human ovarian carcinoma cell line; activity expressed in Mean IC50 values", "format": "functional, cell-based", "in_short": "as §1"}, "[3]": {"test_system": "A2780", "test": "Compound was tested for inhibitory activity against A2780cisR human ovarian carcinoma cell line; activity expressed in Mean IC50 values", "format": "functional, cell-based", "in_short": "as §1"}, "[4]": {"test_system": "A2780", "test": "Compound was tested for inhibitory activity against A2780 human ovarian carcinoma cell line; activity expressed in Mean IC50 values", "format": "functional, cell-based", "in_short": "as §1"}, "[5]": {"test_system": "CH1", "test": "Compound was tested for inhibitory activity against CH1 human ovarian carcinoma cell line; activity expressed in Mean IC50 values", "format": "functional, cell-based", "in_short": "as §1"}, "[6]": {"test": "(§2) Compound was tested for inhibitory activity against transformed Pam 212-ras murine keratinocytes; activity expressed in Mean IC50 values", "format": "functional, Mus musculus", "in_short": "as §1"}, "[7]": {"organism": "Mus musculus", "test": "as §2", "format": "functional, organism-based", "in_short": "as §1"}}, "data": [{"molecule": "O=C1c2cccc3cccc(c23)C(=O)N1CCNCCNCCN1C(=O)c2cccc3cccc(c23)C1=O", "values": [{"measurement": "IC50", "setting": "[1]", "result": 140, "unit": "µM"}, {"measurement": "IC50", "setting": "[2]; Homo sapiens, CH1cisR", "result": "> 100000", "unit": "nM"}, {"measurement": "IC50", "setting": "[3]; Homo sapiens, A2780", "result": "> 100000", "unit": "nM"}, {"measurement": "IC50", "setting": "[4]; Homo sapiens, A2780", "result": "> 10000", "unit": "nM"}, {"measurement": "IC50", "setting": "[5]; Homo sapiens, CH1", "result": "> 10000", "unit": "nM"}, {"measurement": "IC50", "setting": "[6]", "result": 160, "unit": "µM"}]}, {"molecule": "CISPLATIN", "values": [{"measurement": "IC50", "setting": "[7]", "result": 165, "unit": "µM"}, {"measurement": "IC50", "setting": "[2]; ch1cisr", "result": 650, "unit": "nM"}]}, {"molecule": "Platinum cyclobutane-1,1-dicarboxylic acid-bis-(naphthalimide) complex", "values": [{"measurement": "IC50", "setting": "[1]", "result": 158, "unit": "µM"}, {"measurement": "IC50", "setting": "[2]; ch1cisr", "result": 600, "unit": "nM"}, {"measurement": "IC50", "setting": "[3]; a2780", "result": 1000, "unit": "nM"}, {"measurement": "IC50", "setting": "[4]; a2780", "result": 280, "unit": "nM"}, {"measurement": "IC50", "setting": "[5]; ch1", "result": 350, "unit": "nM"}, {"measurement": "IC50", "setting": "[6]", "result": 89, "unit": "µM"}]}]}
